# Source: ChEMBL document CHEMBL1148738, “Design, synthesis, and in vitro evaluation of carbamate derivatives of 2-benzoxazolyl- and 2-benzothiazolyl-(3-hydroxyphenyl)-methanones as novel fatty acid amide hydrolase inhibitors” (J Med Chem, 2007)
# Active and inactive are the calls of the source. The calls are words filed in the database; no cut-off is given here.
# What was measured:
# Rattus norvegicus [1] = species: Rattus norvegicus; assay: Inhibition of MAGL in Wistar rat cerebellar membrane assessed as remaining enzyme activity at 100 uM; values are per cent of control; settings: Cerebellum
# [2] = target: T1, Fatty-acid amide hydrolase 1 (Rattus norvegicus, UniProt P97612); assay: Inhibition of FAAH activity in Wistar rat brain
# T1 sequence (P97612 whole entry): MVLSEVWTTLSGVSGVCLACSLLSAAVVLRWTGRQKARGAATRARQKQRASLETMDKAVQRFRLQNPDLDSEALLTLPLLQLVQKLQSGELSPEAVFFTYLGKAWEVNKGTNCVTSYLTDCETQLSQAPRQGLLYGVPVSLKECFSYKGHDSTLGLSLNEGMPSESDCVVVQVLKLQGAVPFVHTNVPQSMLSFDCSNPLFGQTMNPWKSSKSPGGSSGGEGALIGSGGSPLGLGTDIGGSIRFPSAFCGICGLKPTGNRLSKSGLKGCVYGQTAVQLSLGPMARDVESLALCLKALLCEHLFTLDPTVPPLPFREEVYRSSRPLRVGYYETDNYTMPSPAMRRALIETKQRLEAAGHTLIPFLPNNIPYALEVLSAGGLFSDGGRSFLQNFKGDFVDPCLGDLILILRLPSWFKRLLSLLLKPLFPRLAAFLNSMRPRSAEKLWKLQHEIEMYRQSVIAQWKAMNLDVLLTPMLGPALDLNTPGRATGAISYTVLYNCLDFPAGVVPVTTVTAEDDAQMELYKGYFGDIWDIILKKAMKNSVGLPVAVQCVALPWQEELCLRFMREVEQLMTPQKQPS
# Summary of the method: (§1)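 Enzyme source: supernatant (10 000 g, 20 min, 4 °C) of whole-brain-minus-cerebellum homogenate from 8-week-old male Wistar rats in 0.1 M potassium phosphate pH 7.4. Compound (in DMSO, final max 5%) preincubated 10 min with 18 µg protein. Substrate: [ethanolamine 1-³H]arachidonoylethanolamide, with 0.5% fatty-acid-free BSA, 10 min at 37 °C. Stopped with ethyl acetate. Aqueous [³H]ethanolamine counted by liquid scintillation.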
# [3] = Inhibition of MAGL in Wistar rat cerebellar membrane; type: cell membranes, Cerebellum
# Summary of the method: (§2)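 Cerebellar membranes from 4-week-old male Wistar rats. Preincubation 30 min at 25 °C: 10 µg protein, 44 mM Tris-HCl pH 7.4, 0.9 mM EDTA, 0.5% BSA, 1.25% DMSO. Incubation 90 min at 25 °C: 5 µg protein, 54 mM Tris-HCl, 1.1 mM EDTA, 100 mM NaCl, 5 mM MgCl2, 0.5% BSA, 50 µM 2-AG. Samples at 0 and 90 min stopped with acidified acetonitrile (pH 3.0). 2-AG and arachidonic acid quantified by HPLC-UV at 211 nm from peak areas.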
# Rattus norvegicus [4] = species: Rattus norvegicus; assay: Inhibition of MAGL in Wistar rat cerebellar membrane assessed as remaining enzyme activity at 1 mM; values are per cent of control; settings: Cerebellum
# Rattus norvegicus [5] = species: Rattus norvegicus; assay: Inhibition of MAGL in Wistar rat cerebellar membrane at 100 uM; type: cell membranes; settings: Cerebellum
# Summary of the method: as §2
# [6] = target: T2, Fatty-acid amide hydrolase 1 (Rattus norvegicus) (UniProt P97612); assay: Inhibition of FAAH activity in Wistar rat brain assessed as remaining enzyme activity at 10 uM; values are per cent of control
# T2 sequence (whole entry): T1 sequence (P97612 whole entry)
# [7] = target: T2, Fatty-acid amide hydrolase 1 (Rattus norvegicus); assay: Inhibition of FAAH activity in Wistar rat brain at 10 uM
# Summary of the method: as §1
residual activity (Rattus norvegicus [1]) [%],IC50 [2] [nM],Structure (SMILES),also measured
54,28,O=C(NC1CCCC1)Oc1cccc(C(=O)c2nc3ccccc3o2)c1,–
–,32,Cc1cccc(CNC(=O)Oc2cccc(C(=O)c3nc4ccccc4o3)c2)c1,IC50 [3]: 16 µM; residual activity (Rattus norvegicus [4]): 11%
57,109,CCCNC(=O)Oc1cccc(C(=O)c2nc3ccccc3o2)c1,–
76,103,CCCCNC(=O)Oc1cccc(C(=O)c2nc3ccccc3s2)c1,–
–,–,O=C(Nc1cccc(C(=O)c2nc3ccccc3o2)c1)OC1CCCC1,Activity (Rattus norvegicus [5]): inactive; residual activity [6]: 95%
71,47,O=C(NC1CCCC1)Oc1cccc(C(=O)c2nc3ccccc3s2)c1,–
83,47,O=C(NC1CCCCC1)Oc1cccc(C(=O)c2nc3ccccc3o2)c1,–
–,38,Cc1cccc(CNC(=O)Oc2cccc(C(=O)c3nc4ccccc4s3)c2)c1,IC50 [3]: 23 µM; residual activity (Rattus norvegicus [4]): 11%
75,121,O=C(NCc1ccccc1)Oc1cccc(C(=O)c2nc3ccccc3s2)c1,–
–,–,O=C(c1cccc(OC(=O)C2CCCC2)c1)c1nc2ccccc2o1,Activity (Rattus norvegicus [5]): inactive; residual activity [6]: 88%
57,152,O=C(NCc1ccccc1)Oc1cccc(C(=O)c2nc3ccccc3o2)c1,–
75,379,CCNC(=O)Oc1cccc(C(=O)c2nc3ccccc3o2)c1,–
–,–,O=C(c1cccc(NC(=O)C2CCCC2)c1)c1nc2ccccc2o1,Activity (Rattus norvegicus [5]): inactive; residual activity [6]: 95%
–,–,O=C(Nc1cccc(C(=O)c2nc3ccccc3o2)c1)NC1CCCC1,Activity (Rattus norvegicus [5]): inactive; residual activity [6]: 94%
–,–,O=C(c1cccc(OCc2ccccc2)c1)c1nc2ccccc2o1,Activity [7]: inactive; Activity (Rattus norvegicus [5]): inactive
70,143,CCCNC(=O)Oc1cccc(C(=O)c2nc3ccccc3s2)c1,–
80,238,CCNC(=O)Oc1cccc(C(=O)c2nc3ccccc3s2)c1,–
–,–,O=C(c1cccc(OCc2ccccc2)c1)c1nc2ccccc2s1,Activity [7]: inactive; inhibition (Rattus norvegicus [5]): inactive
79,56,O=C(NC1CCCCC1)Oc1cccc(C(=O)c2nc3ccccc3s2)c1,–
–,137,Cc1ccccc1CNC(=O)Oc1ccc(C(=O)c2nc3ccccc3o2)cc1,IC50 [3]: 25 µM; residual activity (Rattus norvegicus [4]): 11%
59,54,CCCCNC(=O)Oc1cccc(C(=O)c2nc3ccccc3o2)c1,–
–,288,O=C(NC1CCCC1)Oc1ccc(C(=O)c2nc3ccccc3o2)cc1,IC50 [3]: 14 µM
